SIRT5 inh: inhibitors of human sirtuin-5 desuccinylase; Q9NXA8; Purified SirT5, succinyl-peptide AMC, trypsin-coupled fluorescence; inhibition, % at 15 µM; 330,000 tested, 1.1% active; in the data active = inhibition above about 15%; inconclusive = no clear call, values can overlap the other calls
E-selectin induc: E-selectin induction on HUVECs; 260,000 tested, 0.37% active; HUVEC E-selectin immunofluorescence imaging; normalized: neutral wells 0, TNF-alpha wells 100; P16581; activation, % at 7.58 µM;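 active = mean E-selectin-positive cell signal at least 10% of the positive control, reached in at least 60% of replicates, without over 20% cell loss; inconclusive = no rule given, readout overlaps actives, possibly toxicity-flagged; inactive = the rest, including those meeting only one limit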
Target sequence (P16581 whole entry, looked up): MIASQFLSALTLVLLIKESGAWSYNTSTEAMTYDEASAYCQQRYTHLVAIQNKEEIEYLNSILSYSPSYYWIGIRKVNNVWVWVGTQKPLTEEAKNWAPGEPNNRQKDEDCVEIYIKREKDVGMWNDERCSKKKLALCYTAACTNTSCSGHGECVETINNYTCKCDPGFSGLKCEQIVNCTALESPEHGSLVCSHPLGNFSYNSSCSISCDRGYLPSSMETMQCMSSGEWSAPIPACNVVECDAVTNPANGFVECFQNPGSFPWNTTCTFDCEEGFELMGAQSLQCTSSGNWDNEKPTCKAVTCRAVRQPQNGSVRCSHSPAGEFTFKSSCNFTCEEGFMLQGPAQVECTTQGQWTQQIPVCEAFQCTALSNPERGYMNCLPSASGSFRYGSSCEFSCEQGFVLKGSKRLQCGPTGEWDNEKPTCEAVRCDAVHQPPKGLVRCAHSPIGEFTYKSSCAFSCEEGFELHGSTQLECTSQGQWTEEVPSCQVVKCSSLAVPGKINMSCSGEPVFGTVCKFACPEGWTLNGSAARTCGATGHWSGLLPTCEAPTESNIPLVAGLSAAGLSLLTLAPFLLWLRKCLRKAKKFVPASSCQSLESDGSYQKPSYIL
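Assay system: HUVEC primary endothelial cells. Input: 3,000 HUVEC seeded per well. Doses: one compound dose added by pin transfer. Read-out basis: % PE-positive cells. Benchmarks: TNF-alpha high, DMSO low. Detection: immunofluorescence imaging. Buffer or medium: EGM-2, gelatin.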
DENV2 CPE: inhibitors of DENV2 cytopathic effect | DENV2-infected cells, cytopathic effect rescue, plate reader | CPE inhibition, % at 9.99 µM | 350,000 tested, 1.7% active; in the data active = CPE inhibition above about 20%, passing the limit was not always enough; inconclusive = no clear call, values can overlap the other calls; tested in BHK-21 cells;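 also: 0% = median of neutral control wells and 100% = median of positive control wells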
An asterisk follows results filed as active; ? = inconclusive; / = not tested or not shown; ! = not active in a repeat. Compounds with a hit are over-represented: about 2.9% of the library has one in this group of screens.

SMILES | SIRT5 inh | E-selectin induc | DENV2 CPE
O=C(c1ccoc1)N1CCCC(N2CCN(c3cccc(C(F)(F)F)c3)CC2)C1 (stereo not drawn) | 0 | 0 | -2
COc1ccccc1-c1c(C)nn2c(N3CCN(Cc4ccccc4)CC3)cc(C)nc12 | 3 | 0 | 55*
C[C@H]1CN([C@@H](C)CO)C(=O)c2cc(NS(=O)(=O)c3ccccc3)ccc2O[C@@H]1CN(C)CC1CCCCC1 | / | 0 | 6
CCN1CCN(CCC(=O)Nc2ccc(Br)c(C)c2)CC1 | -3 | 1 | 23*
CCOC(=O)C1(Cc2cccc(OC)c2)CCCN(C(=O)c2cc(CC(C)C)[nH]n2)C1 (stereo not drawn) | -1 | / | -4
COc1ccc(S(=O)(=O)Nc2ccc3c(c2)CC(=O)N([C@H](C)CO)C[C@H](C)[C@H](CN(C)S(=O)(=O)c2ccc(OC)cc2)O3)cc1 | 3 | 0 | 14
C[C@H]1CN([C@@H](C)CO)C(=O)c2cccc(NC(=O)c3ccncc3)c2O[C@H]1CN(C)Cc1ccc(C(F)(F)F)cc1 | -6 | 0 | 24*
c1ccc(-c2nn[nH]n2)cc1 | -2 | / | -1
CCc1ccc(C(=O)NNC(=O)CCN2CCN(Cc3ccccc3)CC2)cc1 | -5 | -1 | 2
Cc1ccc(N(C)C(=O)N2CCN(S(=O)(=O)c3ccc(C)cc3)CC2)cc1 | / | 0 | 59*
COC(=O)CN1C(=S)N(C)C(=O)/C1=C/c1cccs1 | 0 | / | 1
COc1ccc2[nH]cc(CCNC(=O)Cc3c(F)cccc3Cl)c2c1 | 0 | 1 | -8
CNc1cc(-c2ccc(C(=O)OC)cc2)ncn1 | -2 | 0 | 2
COc1ccc(CN2C[C@H](O)COC[C@@H]3O[C@H](CC(=O)NCCN4CCCC4)CC[C@H]32)cc1 | -5 | 0 | 3
COCCNC(=O)C[C@@H]1C=C[C@@H](NC(=O)NC2CCCCC2)[C@H](CO)O1 | 3 | 0 | 12
CC(C)N(Cc1ccccc1)C(=O)COC(=O)c1cnc(Cl)c(Cl)c1 | 0 | 1 | 67*
N#C[C@H]1[C@@H](c2ccccc2C2=CCCCC2)[C@@H](CO)N1C(=O)NC1CCCC1 | 1 | 0 | 22*
O=C(C[C@H]1C[C@H]2c3cc(NS(=O)(=O)c4ccc(F)cc4)ccc3O[C@H]2[C@@H](CO)O1)NCc1ccc(-c2ccccc2)cc1 | 1 | 2 | -3
O=C(c1ccncc1)N1CCCC(N2CCN(c3cccc(C(F)(F)F)c3)CC2)C1 (stereo not drawn) | -2 | -1 | 21*
Cc1noc(C)c1S(=O)(=O)Nc1ccc2c(c1)C(=O)N([C@H](C)CO)C[C@H](C)[C@@H](CN(C)Cc1ccc(Cl)c(Cl)c1)O2 | -2 | / | 3
CCCC#Cc1ccc2c(c1)[C@@H]1[C@@H](CCN1S(=O)(=O)c1ccccc1F)[C@@H](CO)N2 | -2 | 1 | 16
CCN(CC(=O)Nc1cc(Cl)ccc1-n1cncn1)Cc1nc2ccccc2c(=O)[nH]1 | -2 | 0 | 31*
COc1cccc(NC(=O)CN(C)C(=O)CCNC(=O)c2ccccc2OC)c1 | 1 | 0 | 2
CC(C)Oc1cc(O)c2c(=O)c(-c3ccc(O)cc3)coc2c1 | 0 | 114* | -7
CC1CCCCN1CCCNC(=O)c1ccc2nc(N3CCCCC3)sc2c1 (stereo not drawn) | -2 | 1 | 25*
SMILES | SIRT5 inh | E-selectin induc | DENV2 CPE
CCOC(=O)C1CCN(S(=O)(=O)c2c(C)[nH]c(C)c2C(=O)N2CCCC2)CC1 | -5 | 0 | -2
CCC(=O)N1[C@H](CO)[C@@H]2c3ccccc3N(C(=O)c3ccccc3F)C[C@@H]21 | 1 | 0 | 15
CC(CC(=O)Nc1ccc2c(c1)c(=O)n(C)n2-c1ccc2ccccc2c1)C(F)(F)F (stereo not drawn) | 21* | 2 | 1
C[C@H](CO)N1C[C@H](C)[C@H](CN(C)S(=O)(=O)c2cn(C)cn2)Oc2ccc(NS(=O)(=O)c3cccs3)cc2C1=O | 15* | -3 | -9
C[C@@H]1CN([C@@H](C)CO)C(=O)c2cc(NC(=O)C3CCCCC3)ccc2O[C@@H]1CN(C)CC1CC1 | -7 | 0 | 4
CCC(=O)N1C[C@H](C)[C@H](OC)CN(C)C(=O)c2ccc(NC(=O)C3CC3)cc2OC[C@H]1C | -3 | 0 | 9
COc1ccc(C#Cc2ccc([C@H]3[C@H]4CN(C(=O)Nc5ccccc5)CCCCN4[C@H]3CO)cc2)cc1 | -1 | -1 | -2
Cc1cc(N2CCN(C(=O)OC(C)(C)C)C[C@@H]2C)ccc1N1C[C@@H](C)O[C@@H](C)C1 | 1 | 0 | 4
CC1(C)CCC(=NNC(N)=S)CC1 | / | 0 | -1
O=C(C[C@@H]1C[C@@H]2c3cc(NC(=O)Cc4ccncc4)ccc3O[C@@H]2[C@@H](CO)O1)NCc1ccc2c(c1)OCO2 | -2 | 0 | -4
O=C(CC1CC1)N1CC2(C1)[C@H](c1ccccc1)[C@H](CO)N2Cc1ccc(F)cc1 | 1 | 0 | 3
O=C(C[C@H]1C[C@@H]2c3cc(NC(=O)NC4CCCCC4)ccc3O[C@@H]2[C@@H](CO)O1)NCCc1ccccc1 | -3 | 0 | 37*
COc1ccc(-c2noc(CCC(=O)N3CCN(c4ccccc4OC)CC3)n2)cc1 | 1 | 0 | 0
C[C@@H]1CN([C@H](C)CO)C(=O)c2cc(NS(=O)(=O)c3ccc(Cl)cc3)ccc2O[C@H]1CN(C)Cc1ccc2c(c1)OCO2 | 20* | 0 | 8
Cc1c(C(=O)Nc2ccc(Cc3ccncc3)cc2)cccc1[N+](=O)[O-] | -1 | -1 | /
Cc1ccc(S(=O)(=O)Nc2nc3ccc(N)cc3s2)cc1 | 5 | 0 | 5
CC1=C(C(=O)Nc2cccnc2)C(c2ccccn2)n2nnnc2N1 (stereo not drawn) | / | 0 | /
C[C@H](CO)N1C[C@H](C)[C@@H](CN(C)S(=O)(=O)c2ccc(Cl)cc2)Oc2ccc(NC(=O)NC3CCCCC3)cc2C1=O | -1 | 13 | 3
O=C(C1CC1)N1[C@@H]2CNc3ccccc3[C@@H]2[C@@H]1CO | -2 | 0 | /
Cc1ccn2c(NC3CCCCC3)c(-c3cccc(-c4cccc(Cl)c4)c3)nc2c1 | 16* | / | -16
N#C[C@@H]1[C@H](c2ccccc2C2=CCCCC2)[C@@H](CO)N1C(=O)c1ccccn1 | 0 | 0 | 27*
CCOc1c2ccc(C(=O)NCc3ccc(C(F)(F)F)cc3C(F)(F)F)cc2nn1C | -4 | 0 | -3
CCCCC(=O)NNC(=O)c1c(O)c2ccccc2[nH]c1=O | 16* | 0 | -4
Clc1ccc(N=c2ssnc2Cl)nc1 | 2 | 0 | 1
CNC[C@@H]1OCc2ccccc2-c2c(n(C)c3ccccc23)C(=O)N([C@H](C)CO)C[C@@H]1C | -19 | 0 | 33*!
O=C(NCCCn1ccnc1)c1ccc(NS(=O)(=O)c2ccc(Cl)c(Cl)c2)cc1 | 20* | / | 2
CN(C)NC1=CC(=[N+]2CCCC2)CC(C)(C)C1 | 2 | / | 4
O=C(Nc1ccc(NC(=O)c2cc([N+](=O)[O-])ccc2N2CCOCC2)cc1)c1cccs1 | -8 | -2 | -6
O=[N+]([O-])c1cc(S(=O)(=O)NC2=NCCCCC2)ccc1Cl | 3 | -3 | 4

High-throughput results as filed in PubChem.
